Bioassay records deposited in PubChem by several laboratories.
TLR9-MyD88 inh: inhibitors of human TLR9-MyD88 binding; CHO BLA complementation TLR9-MyD88, CCF4 FRET ratio; inhibition, % at 4.98 µM; hit rate 0.21% among 340,000; AID 504734;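 active means inhibition above the mean over all tested compounds plus 3 SD, cut at about 21% in these data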;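 further: 0% = DMSO only wells and 100% = clavulanate BLA inhibitor control wells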
NOD2 RIPK2 PPI: NOD2-RIPK2 protein interaction inhibition; O43353; CHO BLA complementation NOD2-RIPK2, CCF4 ratio; inhibition, % at 4.98 µM; hit rate 0.38% among 360,000; AID 624267; in the data active means inhibition above about 21%;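 further: 0% = vehicle only and 100% = reference blocker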
Target sequence (O43353 whole entry, looked up): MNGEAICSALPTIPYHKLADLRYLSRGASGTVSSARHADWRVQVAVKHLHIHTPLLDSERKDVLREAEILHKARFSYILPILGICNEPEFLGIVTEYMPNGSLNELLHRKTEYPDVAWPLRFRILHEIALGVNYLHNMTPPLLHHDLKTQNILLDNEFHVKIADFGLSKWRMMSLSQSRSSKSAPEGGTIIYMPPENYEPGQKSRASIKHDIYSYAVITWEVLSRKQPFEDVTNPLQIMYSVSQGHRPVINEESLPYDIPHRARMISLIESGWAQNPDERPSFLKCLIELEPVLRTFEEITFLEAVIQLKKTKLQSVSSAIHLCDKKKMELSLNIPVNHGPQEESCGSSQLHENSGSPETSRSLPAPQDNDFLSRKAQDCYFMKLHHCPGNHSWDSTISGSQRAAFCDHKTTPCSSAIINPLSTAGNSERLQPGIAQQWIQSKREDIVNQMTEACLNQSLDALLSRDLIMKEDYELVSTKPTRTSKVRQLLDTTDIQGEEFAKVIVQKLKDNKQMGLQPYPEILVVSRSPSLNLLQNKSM
CHOP UPR activ: activators of apoptotic arm of unfolded protein response (CHOP); hit rate 0.34% among 330,000; AID 449763; activation, % at 10 µM; CHO-CHOP luciferase reporter, UPR activation, luminescence; percent of tunicamycin response over DMSO baseline;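 active means at 10 µM dose, activation of 40% or more, normalized to positive control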;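 further: 100% = tunicamycin at 10 µg/mL and 0% = DMSO alone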
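Assay system: CHO cells with stable CHOP pathway luciferase reporter; Buffer or medium: F12 plus 10% serum; Times: 16-18 h cell attachment, then 6 h compound exposure, 37 °C; Signal: luciferase luminescence; Read-out basis: percent activation relative to tunicamycin control; Control set: tunicamycin high control, DMSO low control.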
UPR XBP1 act: adaptive UPR (XBP1) activation; AID 463104; hit rate 0.33% among 330,000; activation, % at 20 µM; CHO-XBP1 luciferase reporter, IRE1-XBP1 UPR activation, luminescence; percent of tunicamycin response, DMSO as zero;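 active means versus positive control, 20 µM dose yields 30% or more activation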;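 further: 100% = tunicamycin at 10 µg/mL and 0% = DMSO only wells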
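assay system = CHO-XBP1 luciferase reporter cells | amount = 1000 cells/well | buffer or medium = F12 plus 10% FBS | compound dosing = single point, 20 µM final compound, 1% DMSO | incubation = 16-18 h cell attachment at 37 °C, then 6 h compound exposure | detection = Steady-Glo luminescence read | controls = tunicamycin 10 µg/mL and vehicle-only wells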
TLR4 MyD88 comp: inhibitors of human TLR4-MyD88 binding. O00206+Q99836. HeLa CL3-4 TLR4/MyD88 BLA complementation, FRET ratio. inhibition, % at 8.4 µM. hit rate 0.18% among 200,000; in the data active means inhibition above about 25%;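 further: 0% = vehicle and 100% = reference inhibitor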
CHOP inhibitor: CHOP inhibition in unfolded protein response; AID 2732; CHO-K1 CHOP-promoter luciferase, tunicamycin-induced, 15-18 h; hit rate 3.8% among 220,000; inhibition, % at 10 µM;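 active means compounds that reduced the stress-induced luciferase reporter signal by more than about 70% of percent inhibition, limit read from the data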;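 further: 0% = tunicamycin plus vehicle and 100% = wells without tunicamycin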
TLR9-MyD88 conf: TLR9-MyD88 interaction inhibition, confirmation; shares compounds with TLR9-MyD88 inh; CHO TLR9/MyD88 BLA complementation, CCF4 FRET ratio; inhibition, % at 4.98 µM; hit rate 51% among 680; AID 540250;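 active means mean inhibition across three repeats above about 21% taken from the earlier screen, limit read from the data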;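 further: blue over green emission ratio reports constitutive TLR9 MyD88 association via BLA complementation; 0% = DMSO vehicle wells and 100% = clavulanate BLA inhibitor wells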
BLA counter-1: counter-screen for TLR9-MyD88 inhibitors: non-selective beta-lactamase inhibitors. hit rate 7% among 680. AID 540251. CHO-BLA cells, CCF4 FRET ratio, BLA reporter. inhibition, % at 4.98 µM. shares compounds with TLR9-MyD88 inh;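 active means mean inhibition above a 50% cutoff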;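 further: counterscreen of TLR9-MyD88 hits on CMV-driven BLA in CHO-K1 cells; 0% = DMSO alone and 100% = clavulanate blocking BLA; higher means less blue over green ratio so more BLA blockade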
TLR9 CHO tox: CHO cell toxicity counter-screen for TLR9-MyD88 inhibitors; shares compounds with TLR9-MyD88 inh; TLR9-MyD88 CHO cells cytotoxicity, luminescence; inhibition, % at 4.98 µM; hit rate 39% among 680; in the data active means inhibition above about 11%
NOD2 RIPK2 conf: confirmation of human NOD2-RIPK2 interaction inhibitors | shares compounds with NOD2 RIPK2 PPI | CHO cells, NOD2-RIPK2 BLA complementation, CCF4 FRET | inhibition, % at 4.98 µM | hit rate 70% among 1,200 | AID 624370;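 active means mean inhibition across replicates above a set limit taken from the earlier primary screen, cut at about 21% in these data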;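 further: 0% = DMSO-only wells and the high end = clavulanate BLA-blocked wells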
BLA counter-2: counter-screen for NOD2-RIPK2 interaction inhibitors: BLA reporter | shares compounds with NOD2 RIPK2 PPI | CHO BLA reporter, CCF4 FRET ratio, counterscreen | inhibition, % at 4.98 µM | hit rate 57% among 1,200 | AID 624371;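 active means mean inhibition above the low-control mean inhibition plus three low-control SD, cut at about 11% in these data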;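 further: 0% = DMSO only wells and 100% = clavulanate high control wells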
Numbers without * were called inactive; x = no result shown; + = active, no number; ! = not confirmed by another sample. Shown is part of a subset that was picked to be rich in hits.

SMILES | TLR9-MyD88 inh | NOD2 RIPK2 PPI | CHOP UPR activ | UPR XBP1 act | TLR4 MyD88 comp | CHOP inhibitor | TLR9-MyD88 conf | BLA counter-1 | TLR9 CHO tox | NOD2 RIPK2 conf | BLA counter-2
CCN(CC)c1ncnc2c1ncn2Cc1c(Cl)cccc1Cl | -3 | -5 | 0 | 1 | -2 | 6 | x | x | x | x | x
O=c1c2c([N+](=O)[O-])cc([N+](=O)[O-])cc2sn1Cc1ccccc1 | 32* | 26* | 8 | -5 | x | x | 20 | 5 | 95* | 12 | 9
Cc1noc(C)c1S(=O)(=O)NC(=O)C1(C)CCN1C(=O)C1(c2ccc(Cl)cc2)CCC1 (configuration not stated) | x | 9 | x | x | x | x | x | x | x | x | x
O=[N+]([O-])c1ccc(N(c2ccccc2)c2ccccc2)cc1 | 39* | 58* | -3 | -2 | 24 | 16 | 32* | 34 | 6 | 62* | 61*
CC(=O)Nc1ccc(N=Cc2c(O)c3ccccc3oc2=O)cc1 | -4 | 5 | 17 | 14 | x | x | x | x | x | x | x
COc1ccc(OCC(O)CNC(=O)/C=C/c2cccc([N+](=O)[O-])c2)cc1 (configuration not stated) | 23* | -1 | -1 | -1 | 6 | 6 | -3 | -1 | 2 | x | x
C/C(=N\Nc1ccc([N+](=O)[O-])cc1)c1cccc(N)c1 | 11 | 24* | 1 | 2 | 5 | 55 | x | x | x | 19 | 21*
CCCCCC(=O)N=Nc1c(O)[nH]c2ccc([N+](=O)[O-])cc12 | 23* | + | 2 | 0 | -5 | 11 | -1 | 3 | 0 | -2 | -1
O=[N+]([O-])c1ccc(Nc2ccc3ccccc3c2)nc1 | 24* | 37* | 8 | 4 | 25 | 45 | 19 | 10 | 8 | 21* | 25*
CCCc1nc(SCC(=O)Nc2nnc(CC)s2)c2c(C)c(C)sc2n1 | 4 | -6 | -1 | -3 | -6 | 47 | x | x | x | x | x
CCn1c(O)c(N=N)c2ccccc21 | -3 | -12 | 0 | 6 | 7 | 18 | x | x | x | x | x
CC(=O)OCC(=O)C1(O)CCC2C3CCC4=CC(=O)CCC4(C)C3(F)C(O)CC21C (configuration not stated) | 11 | 1 | x | x | x | x | x | x | x | x | x
COC(=O)c1cn[nH]c1NC(=S)Nc1ccc(C)cc1Cl | 23* | 50* | 2 | -2 | -8 | -34 | 8 | 4 | 4 | 27* | 12*
CN(CCO)c1cc(Sc2nc3ccccc3s2)c2nonc2c1[N+](=O)[O-] | 47* | 91* | -10 | -7 | 9 | 67 | 67* | 9 | 99* | 98* | 33*
Fc1ccc(NC(=S)NCCc2ccc(Cl)cc2)cc1 | -6 | -3 | 4 | 1 | 7 | 25 | x | x | x | x | x
CC(C)[C@@H]1CC[C@@H](C)C[C@H]1OC(=O)C[n+]1cc(-c2ccc(Cl)cc2)n2c1CCCCC2 | -5 | -15 | -1 | 5 | x | 10 | x | x | x | x | x
COc1cc(/C=N/NC(=O)c2ccc([N+](=O)[O-])cc2Cl)cc(Br)c1O | 34* | 3 | 0 | -1 | -4 | -11 | -2 | -1 | -4 | x | x
Cn1c2ccccc2c(=O)c2ccc(C#Cc3ccc(N)cc3)cc21 | 41* | 55* | 4 | 2 | x | x | 32* | 37 | 3 | 51* | 60*
COc1ccccc1CNC(=O)C[C@@H]1C[C@H]2c3cc(N(C)C)ccc3O[C@H]2[C@H](CO)O1 | -2 | 5 | x | x | x | x | x | x | x | x | x
COc1ccc(NC(=O)/C(Cl)=C(/Cl)S(=O)(=O)Cc2ccccc2)cn1 | 28* | 56* | x | x | 10 | x | 21* | 20 | 99* | 68* | 23*
CC(/C=N/n1c(-c2cc(C)[nH]n2)n[nH]c1=S)=C\c1ccco1 | -4 | 9 | 2 | -2 | x | -14 | x | x | x | x | x
O[C@H]1CN(CC2CCCCC2)[C@@H](c2ccccc2)C[C@@H]1n1cc(C2CC2)nn1 | 6 | -12 | x | x | x | x | x | x | x | x | x
CN(C)c1ccc(/C=C/c2nc3ccccc3c(=O)n2-c2ccc(C(=O)O)cc2)cc1 | 40* | 34* | 1 | 0 | x | x | 25* | 27 | 1 | 60* | 65*
COc1ccc(/C=C/c2cc(C(=O)O)c3ccccc3n2)cc1 | 24* | 48* | -9 | -7 | x | 55 | 0 | 1 | 14* | 14 | 13*
O=C(Nc1ccc(Cl)cc1)Nc1cccc2nsnc12 | 21* | 21* | 12 | 1 | x | 73* | 15 | 15 | 0 | 35* | 36*
SMILES | TLR9-MyD88 inh | NOD2 RIPK2 PPI | CHOP UPR activ | UPR XBP1 act | TLR4 MyD88 comp | CHOP inhibitor | TLR9-MyD88 conf | BLA counter-1 | TLR9 CHO tox | NOD2 RIPK2 conf | BLA counter-2
CC(=O)Nc1cc(-c2ccc(CO)cc2)cn2c(-c3ccc(F)c(Cl)c3)cnc12 | x | -13 | x | x | x | x | x | x | x | x | x
COc1ccc(Cl)cc1-c1noc([C@@H]2O[C@H](CO)[C@H](O)[C@H](O)[C@H]2O)n1 | x | -10 | x | x | x | x | x | x | x | x | x
CCOC(=O)C1CCN(S(=O)(=O)c2c(Cl)ccc3nonc23)CC1 | 43* | 82* | 16 | -7 | x | x | 39* | 19 | 81* | 78* | 15*
COc1cc2ccc(=O)oc2c(O[C@@H]2O[C@H](CO)[C@@H](O)[C@H](O)[C@H]2O)c1O | 40* | 45* | 1 | 2 | x | x | 24*! | 32 | -1 | 49* | 59*
O=C(NCc1cccc(F)c1)c1cccc2c1C(=O)c1ccc(N3CCC(Cc4ccccc4)CC3)cc1S2(=O)=O | 50* | 21* | 0 | -2 | x | x | 44* | 46 | 7 | x | x
CC(C)N1CCC2(CC1)N=C(c1ccc3c(c1)OCO3)CC(c1cc(Cl)ccc1O)N2 (configuration not stated) | 15 | 21* | 7 | 17 | 10 | 56 | x | x | x | 10 | 2
COC(=O)C1=C(C)N=C2SC(C#N)=C(N)N2C1c1cc(OC)c(OC)c(OC)c1 (configuration not stated) | 2 | 12 | -2 | -3 | 17 | 3 | x | x | x | x | x
CCc1cccc2cc3c(N)c(C(=O)Nc4ccc(S(=O)(=O)N5CCCC5)cc4)sc3nc12 | 30* | 33* | x | x | 8 | 35 | 20 | 21 | 29* | 42* | 51*
CC(=O)Nc1ccc(CN(C)c2c(C)nc3ccc(C(=O)N4CCN(c5ccccc5)CC4)cn23)cc1 | x | 4 | x | x | x | x | x | x | x | x | x
COc1ccc(-c2cc3ccc(O)cc3oc2=O)cc1OC | 40* | 52* | 0 | -1 | x | x | 28* | 36 | 2 | 56* | 60*
